# Activity calls are given as the source filed them. The rule behind the calls is not given here.
# Tests used:
# [1] = tested on: KB; experiment: (§1) Antiproliferative activity against human KB/HeLa cells assessed as growth inhibition at 3.16 ug/ml after 48 hrs by XTT assay; format: functional
# Method in brief: (§2)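 This is the same 48 h XTT assay: 10-point half-log series, 0.3% final DMSO, 3 h XTT/PMS, A490, with untreated cells as 0% and blanks as 100% inhibition. Inhibition at the highest tested concentration was scored as none (<30%) or moderate (≥30%).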
# [2] = tested on: SK-OV-3; experiment: Antiproliferative activity against human SKOV3 cells assessed as growth inhibition at 3.16 ug/ml after 48 hrs by XTT assay; format: functional; conditions: for inhibition at 3.16 µg/mL: SK-OV-3, 48 h; method in brief: as §2
# [3] = tested on: SF-268; experiment: Antiproliferative activity against human SF268 cells assessed as growth inhibition at 3.16 ug/ml after 48 hrs by XTT assay; format: functional; conditions: for inhibition at 3.16 µg/mL: SF-268, 48 h; method in brief: as §2
# [4] = tested on: NCI-H460; experiment: Antiproliferative activity against human NCI-H460 cells assessed as growth inhibition at 3.16 ug/ml after 48 hrs by XTT assay; format: functional; conditions: for inhibition at 3.16 µg/mL: NCI-H460, 48 h; method in brief: as §2
# [5] = (§3) Antiproliferative activity against human RKOp27 cells assessed as growth inhibition at 3.16 ug/ml after 48 hrs by XTT assay; format: functional; conditions: RKOp27, 48 h; method in brief: as §2
# [6] = tested on: RKOp27; experiment: as §3; format: functional; method in brief: as §2
# [7] = (§4) Antiproliferative activity against human RKOp27IND cells assessed as growth inhibition at 3.16 ug/ml after 48 hrs by XTT assay; format: functional; method in brief: as §2
# [8] = organism: Homo sapiens; experiment: as §4; format: functional; method in brief: as §2
# [9] = Antiproliferative activity against human KB/HeLa cells after 48 hrs by XTT assay; format: functional, cell-based
# Method in brief: (§5)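 Compounds were added from DMSO stocks as a 10-point half-log dilution series, with final DMSO adjusted to 0.3%. Cells were incubated for 45 h at 37 °C/5% CO2, then with 1 mg/ml XTT plus PMS for a further 3 h. Absorbance at 490 nm was read after 48 h total. Untreated cells were set as 0% and cell-free blanks as 100% inhibition. EC50 came from nonlinear regression of at least two independent assays.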
# [10] = tested on: SF-268; experiment: Antiproliferative activity against human SF268 cells after 48 hrs by XTT assay; format: functional, cell-based; conditions: SF-268, 48 h; method in brief: as §5
# [11] = Antiproliferative activity against human RKOp27 cells after 48 hrs by XTT assay; format: functional, cell-based; conditions: RKOp27, 48 h; method in brief: as §5
# [12] = as §1; format: functional; method in brief: as §2
# [13] = tested on: NCI-H460; experiment: Antiproliferative activity against human NCI-H460 cells after 48 hrs by XTT assay; format: functional, cell-based; conditions: NCI-H460, 48 h; method in brief: as §5
# [14] = tested on: SK-OV-3; experiment: Antiproliferative activity against human SKOV3 cells after 48 hrs by XTT assay; format: functional, cell-based; conditions: SK-OV-3, 48 h
# Method in brief: (§6)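 Compounds dissolved in DMSO were added as a 10-point half-log dilution series, with final DMSO adjusted to 0.3%. Cells were incubated 45 h at 37 °C/5% CO2, then XTT (1 mg/ml) plus PMS was added for 3 h more (48 h total). Absorbance was read at 490 nm. Untreated cells were set as 0% inhibition and cell-free blanks as 100%. EC50 was fitted by nonlinear regression from ≥2 independent assays and reported as mean ± SD.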
# [15] = Antiproliferative activity against human RKOp27IND cells after 48 hrs by XTT assay; format: functional, cell-based; method in brief: as §6
# [16] = Chemical stability of the compound in KH2PO4/Na2HPO4 buffer at pH 5.5 after 6 hrs by NMR spectroscopy; format: physicochemical; conditions: pH 5.5, 6 h
# Method in brief: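 Compounds were exposed at 37 °C to a KH2PO4/Na2HPO4 buffer at pH 5.5, prepared according to the European Pharmacopoeia.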
SMILES,inhibition at 3.16 µg/mL [4],inhibition at 3.16 µg/mL [5],inhibition at 3.16 µg/mL [7],EC50 [9],EC50 [10],EC50 [11],inhibition at 3.16 µg/mL [2],inhibition at 3.16 µg/mL [12],inhibition at 3.16 µg/mL [3],EC50 [13],EC50 [14],EC50 [15],also measured
CN(C)CCc1cn(CCOS(C)(=O)=O)c2c1C(=O)c1ccncc1C2=O,< 30%,< 30%,< 30%,–,–,–,–,–,–,–,–,–,inhibition [1]: inactive; inhibition [2]: inactive; inhibition [3]: inactive; inhibition [4]: inactive; inhibition [6]: inactive; inhibition [8]: inactive
CN(C)CCc1cn(CCNCCO)c2c1C(=O)c1ccncc1C2=O,< 30%,–,< 30%,> 3.16 µg/mL,> 3.16 µg/mL,> 3.16 µg/mL,< 30%,–,–,–,–,–,–
CN(C)CCc1cn(CCCCO)c2c1C(=O)c1ccncc1C2=O,< 30%,< 30%,< 30%,–,–,–,< 30%,< 30%,< 30%,–,–,–,–
CS(=O)(=O)OCCn1ccc2c1C(=O)c1cnccc1C2=O,–,< 30%,≥ 30%,–,–,–,< 30%,< 30%,< 30%,> 3.16 µg/mL,–,–,–
CN(C)CCc1cn(CCN2CC2)c2c1C(=O)c1ccncc1C2=O,–,–,–,0.972 µg/mL,2.41 µg/mL,0.784 µg/mL,–,–,–,> 3.16 µg/mL,2.74 µg/mL,2.36 µg/mL,–
O=C1c2ccncc2C(=O)c2c1ccn2CCCCCCC1CO1 (centres undefined),< 30%,< 30%,< 30%,–,–,–,< 30%,< 30%,< 30%,–,–,–,Stability [16]: Stable
O=C1c2ccncc2C(=O)c2c1ccn2CC(O)CN1CC1 (centres undefined),–,–,–,0.747 µg/mL,> 3.16 µg/mL,0.899 µg/mL,–,–,–,2.21 µg/mL,> 3.16 µg/mL,> 3.16 µg/mL,–
CN(C)CCc1cn(CCN(C)C)c2c1C(=O)c1ccncc1C2=O,< 30%,< 30%,< 30%,–,–,–,< 30%,< 30%,< 30%,–,–,–,–
CN(C)CCCc1cn(CCCN(C)C)c2c1C(=O)c1ccncc1C2=O,–,–,< 30%,–,–,> 3.16 µg/mL,< 30%,< 30%,< 30%,> 3.16 µg/mL,–,–,–
O=C1c2ccncc2C(=O)c2c1ccn2CCCCCCC(O)CN1CC1 (centres undefined),–,–,< 30%,> 3.16 µg/mL,–,> 3.16 µg/mL,< 30%,–,< 30%,> 3.16 µg/mL,–,–,–
O=C1c2ccncc2C(=O)c2c1ccn2CCCC1CO1 (centres undefined),–,–,< 30%,> 3.16 µg/mL,–,> 3.16 µg/mL,< 30%,–,≥ 30%,> 3.16 µg/mL,–,–,Stability [16]: Stable
CN(C)CCCc1c[nH]c2c1C(=O)c1ccncc1C2=O,–,< 30%,< 30%,–,–,–,< 30%,< 30%,< 30%,–,–,–,–
CN(C)CCc1cn(CCO)c2c1C(=O)c1ccncc1C2=O,< 30%,–,< 30%,> 3.16 µg/mL,–,> 3.16 µg/mL,< 30%,–,< 30%,–,–,–,–
CN(C)CCc1cn(CCCCCCCO)c2c1C(=O)c1ccncc1C2=O,< 30%,< 30%,< 30%,–,–,–,< 30%,< 30%,< 30%,–,–,–,–
CNCCn1cc(CCN(C)C)c2c1C(=O)c1cnccc1C2=O,–,–,–,> 3.16 µg/mL,> 3.16 µg/mL,> 3.16 µg/mL,–,–,–,> 3.16 µg/mL,> 3.16 µg/mL,> 3.16 µg/mL,–
CN(C)CCc1cn(CCCCOS(C)(=O)=O)c2c1C(=O)c1ccncc1C2=O,–,–,–,–,–,–,–,–,–,–,–,–,Stability [16]: Unstable
CS(=O)(=O)OCCCCn1ccc2c1C(=O)c1cnccc1C2=O,–,–,< 30%,> 3.16 µg/mL,> 3.16 µg/mL,> 3.16 µg/mL,< 30%,–,–,> 3.16 µg/mL,–,–,–
CN(C)CCc1cn(CCCCCCCN2CC2)c2c1C(=O)c1ccncc1C2=O,–,–,< 30%,> 3.16 µg/mL,–,> 3.16 µg/mL,–,–,< 30%,> 3.16 µg/mL,> 3.16 µg/mL,–,–
O=C1c2c(O)ccc(O)c2C(=O)c2c(NCCNCCO)ccc(NCCNCCO)c21 [MITOXANTRONE],–,–,–,0.355 µg/mL,0.315 µg/mL,0.0865 µg/mL,–,–,–,0.122 µg/mL,0.121 µg/mL,0.763 µg/mL,–
CN(C)CCc1cn(CCCCCCCOS(C)(=O)=O)c2c1C(=O)c1ccncc1C2=O,–,–,–,–,–,–,–,–,–,–,–,–,Stability [16]: Unstable
CN(C)CCc1c[nH]c2c1C(=O)c1ccncc1C2=O,< 30%,< 30%,< 30%,–,–,–,< 30%,< 30%,< 30%,–,–,–,–
CS(=O)(=O)OCCCCCCCn1ccc2c1C(=O)c1cnccc1C2=O,< 30%,< 30%,< 30%,–,–,–,< 30%,< 30%,< 30%,–,–,–,–
CN(C)CCCn1cc(CCN(C)C)c2c1C(=O)c1cnccc1C2=O,–,–,–,> 3.16 µg/mL,> 3.16 µg/mL,> 3.16 µg/mL,–,–,–,> 3.16 µg/mL,> 3.16 µg/mL,> 3.16 µg/mL,–
O=C1c2ccncc2C(=O)c2c1ccn2CCCCCCCN1CC1,–,–,–,> 3.16 µg/mL,> 3.16 µg/mL,1.19 µg/mL,–,–,–,> 3.16 µg/mL,> 3.16 µg/mL,> 3.16 µg/mL,–
O=C1c2ccncc2C(=O)c2c1ccn2CC1CO1 (centres undefined),–,–,–,0.062 µg/mL,0.2 µg/mL,0.026 µg/mL,–,–,–,0.062 µg/mL,0.265 µg/mL,1.3 µg/mL,Stability [16]: Stable
CN(C)CCc1cn(CCCCN2CC2)c2c1C(=O)c1ccncc1C2=O,–,–,–,0.512 µg/mL,1.39 µg/mL,0.205 µg/mL,–,–,–,0.722 µg/mL,1.51 µg/mL,1.35 µg/mL,–
O=C1c2ccncc2C(=O)c2c1ccn2CCN1CC1,–,–,–,> 3.16 µg/mL,> 3.16 µg/mL,> 3.16 µg/mL,< 30%,–,–,> 3.16 µg/mL,–,> 3.16 µg/mL,–
O=C1c2ccncc2C(=O)c2c1ccn2CCCC(O)CN1CC1 (centres undefined),–,–,< 30%,> 3.16 µg/mL,–,> 3.16 µg/mL,< 30%,–,< 30%,> 3.16 µg/mL,–,–,–
O=C1c2ccncc2C(=O)c2c1ccn2CCCCN1CC1,–,–,–,0.549 µg/mL,1.89 µg/mL,0.299 µg/mL,–,–,–,0.727 µg/mL,2.19 µg/mL,2.23 µg/mL,–
